This is an account of results in PubChem BioAssay AID617 (SRMLSC, 2007).

In the assay the test system is E. coli BW25113 ΔtolC growth inhibition, OD615. In words: E. coli ΔtolC antibacterial growth inhibition – strain BW25113 ΔtolC::kan, dose response (AID 617). In a few lines:
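Test system: E. coli BW25113 ΔtolC::kan bacteria / Buffer or medium: kanamycin-containing LB broth, 50 µg/mL / Compound: serial dilution series of compound / Incubation: bacterial growth with compound for 20 h, 37 °C / Measured by: OD615 / Read-out basis: growth-inhibition IC50 from four-parameter logistic curve, bounds set to 0% and 100%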
`O=S(=O)(Nc1nc2ccccc2s1)c1ccc(Br)s1`: the 50% inhibitory concentration (IC50) was 3.88 µM. Take `Cc1cc(Cl)cc(C)c1OCCCCn1ccnc1`: the IC50 is 15 µM.

Take `O=C(Nc1nc(-c2ccccn2)cs1)c1ccc(Cl)s1`: the concentration for half-maximal inhibition (IC50) is 0.13 µM. With `O=c1c2ccccc2n(Cc2ccc(F)cc2)c(=O)n1C1CCCC1` the figure was 9.26 µM.

On to `CCSC(C)CC1C/C(=N/O)c2c(CC)noc2C1` (centres undefined), for which the half-maximal inhibitory concentration (IC50) is 20.7 µM.

`CCC(C)(C)n1nnnc1CN(Cc1ccc(Cl)cc1)Cc1ccco1`: the IC50 is 12.6 µM. With `CC1=C(C(=O)OC(C)C)C(c2c[nH]c3ccccc23)n2ncnc2N1` (centres undefined) the figure was 6.11 µM; with `CCOc1cc(-c2c(C#N)c(=O)[nH]c3c2c(C)nn3-c2ccc(F)cc2)ccc1O`, 2.48 µM. Take `Brc1cccc(-c2n[nH]c(-c3ccccc3)n2)c1`: the half-maximal inhibitory concentration (IC50) is 23.8 µM. With `Cc1ccc(OCc2nc(C#N)c(N3CCN(Cc4ccccc4)CC3)o2)cc1` the figure was 12.9 µM. With `CCc1ccc2oc(=O)cc(CN(C)Cc3ccccc3)c2c1` the figure was 12.9 µM. Under `COC(=O)c1cn(NC(=O)c2cnccn2)c(=O)c2ccccc12` stands 2.44 µM; under `CCN(CCCNC(=O)CCc1nc(-c2ccc(C)cc2)no1)c1cccc(C)c1`, 68.8 µM. Consider `Cc1onc(-c2ccccc2)c1C(=O)Nc1sc2c(c1C#N)CCC2`, for which the concentration for half-maximal inhibition (IC50) is 10.1 µM.

With `CCOC(=O)Cc1ccc(NS(=O)(=O)c2ccc(SC)cc2)cc1`, the 50% inhibitory concentration (IC50) is 14.7 µM. As to `C=CCSc1n[nH]c(-c2ccc(OCCCC)cc2)n1`, the IC50 was 93.1 µM. Under `CCn1cc(C(=O)O)c(=O)c2cc(F)c(N3CCN(C(=O)Nc4ccccc4)CC3)cc21` stands less than 0.2 µM; under `Cc1sc2nc(CN(Cc3cccs3)C(=O)NC3CCCCC3)[nH]c(=O)c2c1C`, 6.91 µM; under `CCOC(=O)c1cc2sc(C)cc2n1C(C)C(=O)OCC` (centres undefined), 60.6 µM. With `CC(OC(=O)c1ccccc1NCc1ccco1)C(=O)Nc1ncc(Cl)cc1Cl` (centres undefined) the figure was 39.1 µM; with `OCCn1c(-c2ccc3c(c2)OCO3)csc1=Nc1ccccc1`, 23.5 µM. With `Cc1ccc(-c2nnn(CC(=O)N(Cc3ccco3)C(C(=O)NC(C)(C)C)c3cccs3)n2)o1` (centres undefined) the figure was 23.3 µM; with `CC(C)c1ccc(-c2nnn(Cc3nc4ccccc4s3)n2)cc1`, 22.8 µM. For `CC1CCCc2sc3nc(NCc4ccco4)n4ncnc4c3c21` (centres undefined), the IC50 is 11.6 µM.

Turning to `COc1ccccc1-c1nnc2sc(COc3ccc(Cl)cc3)nn12`, the IC50 is 16.4 µM. On to `O=C(CSc1nc2ccccc2o1)Nc1nc2c(s1)CCCC2`, for which the 50% inhibitory concentration (IC50) was 8.02 µM. With `O=C(Nc1ccccc1N1CCCCC1)c1cccs1`, the IC50 is 12.8 µM. With `O=C(c1ccc(Cl)c(Cl)c1)N(Cc1ccco1)c1ccc(O)cc1` the figure was 3.7 µM; with `CCCc1nc2ccccc2c(=O)n1NC(=O)c1c(O)c2ccccc2[nH]c1=O`, 5.73 µM; with `Cc1ccc(-c2nnc(SCC(=O)N3CC(C)CC(C)C3)o2)cc1C` (centres undefined), 12.9 µM. Under `O=C(Nc1nnc(-c2ccc(F)cc2)o1)c1ccco1` stands 16.3 µM; under `CC(=O)Nc1cccc(NC(=O)CSc2ncc(-c3ccc(Cl)cc3)n2Cc2ccco2)c1`, 2.99 µM. In the case of `CCCOC(=O)c1ccc(Oc2c(-c3ccc(O)cc3O)n[nH]c2C)cc1`, the IC50 is 3.26 µM.

In the case of `CCC(Oc1ccccc1)C(=O)Nc1nnc(C(F)(F)F)s1` (centres undefined), the IC50 is 9.18 µM. Under `c1ccc2c(c1)oc1c(N3CCN(Cc4ccc5c(c4)OCO5)CC3)ncnc12` stands 10.9 µM; under `Cc1cccc(C)c1NC(=O)C(c1cccs1)N(Cc1ccco1)C(=O)Cn1nnc2ccccc21` (centres undefined), 29.3 µM; under `Cc1cc(C)c2cc(CN(CCO)C(c3nnnn3Cc3ccc(F)cc3)C(C)C)c(=O)[nH]c2c1` (centres undefined), 21.7 µM. With `COc1ccccc1C1SCCN1S(=O)(=O)c1cccc(C(F)(F)F)c1` (centres undefined) the figure was 16.4 µM. Take `c1ccc(CCc2ccccc2-c2nc(-c3cccnc3)no2)cc1`: the IC50 was 11.9 µM. With `CCn1cc(C(=O)OC(C)C(=O)Nc2c(C)n(C)n(-c3ccccc3)c2=O)c(=O)c2ccc(C)nc21` (centres undefined) the figure was 12.7 µM; with `CCn1cc(C(=O)O)c(=O)c2cc(OC)ccc21`, 9.67 µM; with `CC1Oc2ccccc2N(Cc2ccccc2Cl)C1=O` (centres undefined), 27.9 µM. Under `CCCOC(=O)/C(C(N)=NCc1ccccc1)=C(\O)OCCC` stands 16.4 µM; under `O=C(Nc1ccc2c(c1)OCO2)c1ccc(COc2ccc3c(c2)CCC3)o1`, 7.79 µM.

As for `CCOc1ccc2[nH]c3c(N4CCN(c5ccccn5)CC4)ncnc3c2c1`, the IC50 is 12.2 µM. Under `Cc1ccccc1-c1nnc(SCc2ccccc2F)o1` stands 25.8 µM; under `CCCSc1oc(-c2ccco2)nc1S(=O)(=O)c1ccccc1`, 9.73 µM. With `CCCn1c2ccccc2c2nc3ccccc3nc21` the figure was 73.4 µM.

In the case of `CCCCOC(=O)Nc1cc(C(=O)OC)ccc1C(=O)OC`, the IC50 is 26.8 µM.

Regarding `C=CCNc1ncnc2c1[nH]c1ccc(C)cc12`, the IC50 is 2.38 µM. With `O=C(Nc1nc(-c2ccccn2)cs1)C1COc2ccccc2O1` (centres undefined) the figure was 0.97 µM; with `CCC(c1nnnn1C1CCCCC1)N(Cc1ccco1)Cc1cc2ccc(OC)cc2[nH]c1=O` (centres undefined), 13.3 µM. With `Cc1ccc(C)c(Cn2c(CN(C)Cc3ccccc3)nc3c2c(=O)n(C)c(=O)n3C)c1` the figure was 14.2 µM. Take `Cc1ccc(Cl)cc1N1CCN(C(=O)COc2ccc(S(=O)(=O)NC(C)C)cc2)CC1`: the half-inhibitory concentration (IC50) was 10.6 µM. Take `Clc1ccc(Nc2nc(-c3cccs3)cs2)nc1`: the IC50 is 80.2 µM.

`Cc1cc(C)cc(-n2ccnc2SCC(=O)Nc2ccc3c(c2)OCCO3)c1`: the IC50 is 28.1 µM. With `CCCC(=O)c1ccc(N2CCCCCC2)c(F)c1` the figure was 95.6 µM; with `O=C(Cn1c(C(=O)NCc2ccco2)cc2sccc21)c1ccccc1`, 24.6 µM.

As to `O=C1c2[nH]nc(-c3ccccc3O)c2C(c2cccc(Cl)c2)N1CC1CCCO1` (centres undefined), the concentration for half-maximal inhibition (IC50) was 4.35 µM. With `COc1ccc(-c2nnc(SCc3cc(C)cc(C)c3)o2)cc1` the figure was 6.77 µM; with `CC(=O)Nc1nc2ccccc2n1Cc1ccccc1C`, 18.1 µM; with `Cc1ccc(Nc2nc(CSc3nnnn3-c3ccccc3)cs2)cc1`, 11.5 µM. Turning to `Clc1ccc(OCCCc2nc(-c3cccnc3)no2)c(Cl)c1`, the IC50 is 17.2 µM. With `O=C(c1cccs1)N(Cc1nc2sc3c(c2c(=O)[nH]1)CCCC3)C1CCCC1` the figure was 9.95 µM. As for `Cc1ccc(O)c(-c2cc3ccccc3[nH]2)c1`, the 50% inhibitory concentration (IC50) is 11.7 µM. With `COCc1nnc(NC(=O)c2ccc(S(=O)(=O)N(C)C3CCCCC3)cc2)o1` the figure was 4.09 µM; with `Cc1cc(=O)[nH]c(SCC(=O)Nc2nc(-c3ccccc3)cs2)n1`, 4.48 µM; with `Nc1nncn1C(=O)CCCN1C(=O)c2ccccc2C1=O`, 12.7 µM.

Turning to `CCOC(=O)c1cc2sccc2n1Cc1ccc(C#N)cc1`, the 50% inhibitory concentration (IC50) was 11.1 µM.

`COc1ccc(S(=O)(=O)C(C#N)c2nc3ccccc3nc2N2CCCC(C)C2)cc1` (centres undefined): the IC50 is 6.97 µM. On to `N#Cc1nc(COc2ccccc2)oc1N1CCN(Cc2ccccc2)CC1`, for which the IC50 was 14.3 µM.

Regarding `Oc1ccc(Cl)cc1-c1cc(-c2ccccc2)n[nH]1`, the IC50 was 6.46 µM. Under `COc1ccc(-c2nc(-c3cccs3)c(-c3cccs3)[nH]2)cc1O` stands 6.09 µM; under `CC1(C)CC(=O)C=C(NCCN2CCN(C(=O)Nc3ccc(Cl)c(Cl)c3)CC2)C1`, 20.3 µM; under `O=S(=O)(Nc1cccc2ncccc12)c1cccs1`, 5.24 µM. Under `C=CCc1c(C)nc(SCc2nc3ccccc3c(=O)[nH]2)[nH]c1=O` stands 6.54 µM; under `CCCn1nnnc1NC(=O)CSc1ccc(Cl)cc1`, 4.21 µM. With `CC(C)c1nc(N2CCOCC2)c(C#N)c2c1CCCC2` the figure was 18 µM; with `CSc1ccc(-c2cc(=O)c3ccccc3o2)cc1`, 42.1 µM. Consider `CCn1c2ccccc2c2cc(C3C(C#N)=C(N)Oc4n[nH]c(COC)c43)ccc21` (centres undefined), for which the IC50 was 22.7 µM. Under `Cc1nc2c(-c3ccccc3)c(C)[nH]n2c(=O)c1Cl` stands 3.59 µM; under `CCOC(=O)c1cnc(-n2cc(C)cn2)nc1Nc1ccccc1OCC`, 16 µM. Under `O=C(Nc1cccc(Cl)c1)Nc1nccs1` stands 11 µM; under `CC1CCN(S(=O)(=O)c2cccc(C(=O)NCc3cccs3)c2)CC1`, 33.4 µM. Under `O=C(Nc1ccc(Cl)c(Cl)c1)OCc1cccnc1` stands 13.8 µM; under `Oc1c(CN2CCCCC2)cc(Br)c2cccnc12`, 4.8 µM. Regarding `Cc1cc(C)c(C#N)c(SCc2ccc3c(c2)OCO3)n1`, the half-inhibitory concentration (IC50) was 24.6 µM.

`CCCc1nc(SC2CCCC2)c2c(=O)n(C)c(=O)n(C)c2n1`: the IC50 is 13.6 µM.

On to `Cc1oc2c(CN3CCCC3)c(O)ccc2c(=O)c1-c1ccc(Br)cc1`, for which the IC50 is 25.5 µM.

Turning to `O=C(O)C1CC=CCC1C(=O)Nc1ccc(S(=O)(=O)N2CCCc3ccccc32)cc1` (centres undefined), the half-inhibitory concentration (IC50) was 8.93 µM. With `COc1ccc(Cn2c(=O)sc3ccccc32)cc1` the figure was 61.7 µM.

As for `O=S(=O)(c1ccccc1)c1nc(-c2ccco2)oc1N1CCCCCC1`, the half-inhibitory concentration (IC50) is 11.2 µM. Take `Cc1cc(N2CCC(C(=O)Nc3ccc(F)cc3)CC2)nc(-c2ccccc2)n1`: the IC50 is 22.5 µM.

For `CCCCc1cc(O)c(CCCC)c(O)c1`, the IC50 is 10.9 µM.

Regarding `N/C(=N/O)c1nc(N2CCCC2)nc(N(c2ccccc2)c2ccccc2)n1`, the half-maximal inhibitory concentration (IC50) was 10.9 µM. As to `Oc1ccccc1-c1nc(NCC2CCCO2)c2ccccc2n1` (centres undefined), the concentration for half-maximal inhibition (IC50) was 90.8 µM.

Consider `O=C(COc1ccccc1)Nc1nnc(-c2ccc(Cl)s2)o1`, for which the half-inhibitory concentration (IC50) was 1.86 µM.

For the molecule `O=C(OC1CCCCC1)c1ccc(NC(=O)c2ccco2)cc1`, the IC50 was 6.09 µM. Under `CC(C)(C)n1nnnc1C(c1cccs1)N1CCCc2ccccc21` (centres undefined) stands 13.6 µM.
